From PubChem BioAssay
Shown are actives, neighbours in structure and some others; about 3.7% of the full set was active somewhere.
KCNK3 block – human KCNK3 channel inhibition, primary screen; CHO-KCNK3 thallium flux, FluxOR fluorescence; stronger effect = lower value; B-score at 10 µM; 340,000 compounds, 0.84% hits;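 active = B-score under library mean minus 4 SD, starting fluorescence ratio at most library mean plus 5 SD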;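 also: more negative B-score means stronger inhibition of thallium flux through KCNK3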
Target sequence (O14649 whole entry, looked up): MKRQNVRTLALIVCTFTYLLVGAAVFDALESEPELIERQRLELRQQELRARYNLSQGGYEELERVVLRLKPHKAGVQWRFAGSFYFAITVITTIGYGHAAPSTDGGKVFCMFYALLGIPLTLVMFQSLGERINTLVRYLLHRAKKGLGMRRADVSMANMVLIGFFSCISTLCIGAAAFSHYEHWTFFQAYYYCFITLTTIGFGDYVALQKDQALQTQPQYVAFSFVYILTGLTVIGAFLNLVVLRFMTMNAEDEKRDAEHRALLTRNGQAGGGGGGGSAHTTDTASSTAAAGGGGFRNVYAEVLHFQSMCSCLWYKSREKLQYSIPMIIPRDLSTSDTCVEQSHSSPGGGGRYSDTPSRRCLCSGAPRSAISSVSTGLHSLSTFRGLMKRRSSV
KCNQ1 act – human KCNQ1 channel potentiation or activation | P51787 | 310,000 compounds, 0.35% hits | CHO-K1 KCNQ1, thallium flux FluxOR fluorescence; stronger effect = higher value | B-score at 10 µM;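 active = fluorescence ratio B-score, a plate-corrected score, at least three library SD, with initial intensity B-score within 5 SD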
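System: Stable KCNQ1 CHO-K1 line | Incubation: 90 min dye loading and 20 min compound exposure, both at room temperature | Measure: Ratio B score | Medium: Assay buffer for compound exposure, DMSO matched across wells | Compound dosing: Single-concentration screen | Probe or stimulus: K+/Tl+ depolarizing stimulus | Measured by: Kinetic FluxOR fluorescence, 10 s baseline plus 110 s post-stimulus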
Kir21 block – inhibitors of mouse Kir2.1 inward-rectifier potassium channel | HEK293-Kir2.1, FluxOR thallium flux fluorescence; stronger effect = lower value | B-score at 10 µM | 310,000 compounds, 0.85% hits;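 active = fluorescence ratio B-score at or below minus 3 SD of library scores, with starting-brightness B-score within 2 SD, cut at about -4.2 in these data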;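 also: channel flux triggered by added potassium and thallium sulfate stimulus; B-score of peak minus minimum fluorescence over baseline after thallium stimulus; more negative B-score means stronger Kir2.1 block with less thallium influx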
KCNQ1 inh – blocks the human KCNQ1 potassium channel | B-score at 10 µM | 310,000 compounds, 1.3% hits | AID 2642 | CHO-K1 KCNQ1, FluxOR thallium flux fluorescence; stronger effect = higher value;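 active = compounds whose thallium flux B-score, printed positive for inhibition, exceeds three library SD while starting fluorescence stays within three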;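 also: channel opened by potassium depolarization with thallium stimulus after 20 min compound exposure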
hERG protect – hERG (human) protection from proarrhythmic block | Q12809 | CHO-hERG, FluxOR thallium flux, dofetilide IC70 present | activation (rescue from dofetilide block), less the hit threshold, % at 10 µM | 310,000 compounds, 0.51% hits | AID 1511;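 active = activation above the mean of controls blocked by dofetilide plus 5 SD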;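 also: thallium influx through hERG after potassium depolarization seen as dye fluorescence rise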
KCNK9 block – human KCNK9 channel inhibition | Q9NPC2 | HEK293 KCNK9, FluxOR thallium flux fluorescence; stronger effect = lower value | B-score at 10 µM | 310,000 compounds, 1.2% hits;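 active = ratio B-score over 3 SD below the library mean, with starting fluorescence within 5 SD of its mean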;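 also: negative B-score means less thallium flux so channel inhibition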
* hit, by the source's call.

What do the screens show for `Cc1cccc(NC(=S)NNC(=O)Cc2ccccc2)c1`?
KCNK3 block: inactive; KCNQ1 act: inactive; Kir21 block: -3.3; KCNQ1 inh: inactive; hERG protect: -13; KCNK9 block: inactive

What do the screens show for `CCN(CC)CCCN1C(=O)c2oc3ccccc3c(=O)c2C1c1cccc(OC)c1OC` (centres undefined)?
KCNK3 block: inactive; KCNQ1 act: inactive; Kir21 block: -0.25; KCNQ1 inh: inactive; hERG protect: -9; KCNK9 block: inactive

Results for OC1CCCC1 ?
KCNK3 block: inactive

How did O=C(c1ccccc1)c1coc2ccc(O)c(CN3CCOCC3)c12 do in these assays?
KCNK3 block: inactive; KCNQ1 act: inactive; Kir21 block: -6.3*; KCNQ1 inh: inactive; hERG protect: -6; KCNK9 block: inactive

How did Cc1ccc(-n2cc(CN3CCC(CO)(Cc4cccc(C(F)(F)F)c4)CC3)cn2)cc1 do in these assays?
KCNK3 block: inactive; KCNQ1 act: inactive; Kir21 block: -2.5; KCNQ1 inh: inactive; hERG protect: -23; KCNK9 block: inactive

Results for COc1ccc(CCNc2nnc(Sc3nnnn3-c3ccccc3)s2)cc1OC ?
KCNK3 block: inactive; KCNQ1 act: inactive; Kir21 block: -4.5*; KCNQ1 inh: inactive; hERG protect: -22; KCNK9 block: inactive

What do the screens show for `CC1=CCC2C(=O)N(c3ccc(OC(=O)c4ccco4)cc3)C(=O)C2C1` (centres undefined)?
KCNK3 block: inactive; KCNQ1 act: inactive; Kir21 block: -7.9*; KCNQ1 inh: inactive; hERG protect: -12; KCNK9 block: inactive

What do the screens show for `O=C(Nc1ccc2[nH]c(=S)sc2c1)c1ccccc1`?
KCNK3 block: inactive; KCNQ1 act: 12*; Kir21 block: 1.6; KCNQ1 inh: inactive; hERG protect: -7; KCNK9 block: inactive

Results for CCOc1ccccc1OCCOCCN1CCN(Cc2ccccc2)CC1 ?
KCNK3 block: inactive; KCNQ1 act: inactive; Kir21 block: -2.8; KCNQ1 inh: inactive; hERG protect: -5; KCNK9 block: inactive

Results for O=C(NC(=S)N(CCc1ccccc1)CCc1ccccc1)c1ccco1 ?
KCNK3 block: inactive; KCNQ1 act: 47*; Kir21 block: -3.3; KCNQ1 inh: inactive; hERG protect: 37*; KCNK9 block: inactive

How did C#CCNC(=O)C1=C[C@@H](c2ccccc2)C[C@@H](OCc2ccc(CO)cc2)O1 do in these assays?
KCNK3 block: inactive; KCNQ1 act: inactive; Kir21 block: -5.6*; KCNQ1 inh: inactive; hERG protect: -11; KCNK9 block: inactive

How did COc1ccc(NC(C)C(=O)Nc2ccc(C#N)cc2)cc1Cl (centres undefined) do in these assays?
KCNK3 block: inactive; KCNQ1 act: inactive; Kir21 block: -1.1; KCNQ1 inh: inactive; hERG protect: -12; KCNK9 block: inactive

Results for CCCc1nc(SCC(=O)N2CCc3ccccc3C2)c2ccccc2n1 ?
KCNK3 block: inactive; KCNQ1 act: inactive; Kir21 block: -5.6*; KCNQ1 inh: inactive; hERG protect: -2; KCNK9 block: inactive

How did CC(=Nc1cccc(C)c1)c1sc2ccccc2c1O do in these assays?
KCNK3 block: inactive; KCNQ1 act: inactive; Kir21 block: -1.2; KCNQ1 inh: inactive; hERG protect: -2; KCNK9 block: -7*

Results for CC(C)NCCCCOc1ccccc1-c1ccccc1 ?
KCNQ1 act: inactive; Kir21 block: -5.6*; KCNQ1 inh: inactive; hERG protect: -2; KCNK9 block: inactive

How did O=C(CSc1nnc(-c2ccncc2)n1Cc1ccco1)N1c2ccccc2Sc2ccc(Cl)cc21 do in these assays?
KCNK3 block: inactive; KCNQ1 act: inactive; Kir21 block: -0.09; KCNQ1 inh: inactive; hERG protect: -6; KCNK9 block: -6.6*

Results for O=C(Nc1nccs1)c1ccc(S(=O)(=O)N2CCOCC2)cc1 ?
KCNK3 block: inactive; KCNQ1 act: inactive; Kir21 block: -3.3; KCNQ1 inh: inactive; hERG protect: 3; KCNK9 block: inactive

Results for CCN(CC(=O)Nc1c(F)cccc1F)C(=O)c1ccc(C(F)(F)F)cc1 ?
KCNK3 block: inactive; KCNQ1 act: inactive; Kir21 block: 1.7; KCNQ1 inh: inactive; hERG protect: -1; KCNK9 block: -7.9*

Results for Cc1cc(Cl)ccc1OCC(=O)N/N=C1\CC2C=CCC12 (centres undefined) ?
KCNK3 block: inactive; KCNQ1 act: inactive; Kir21 block: 1.1; KCNQ1 inh: inactive; hERG protect: -14; KCNK9 block: inactive

What do the screens show for `CCCCn1c(N)c(N(CC(C)C)C(=O)c2ccc([N+](=O)[O-])o2)c(=O)[nH]c1=O`?
KCNK3 block: inactive

Results for CCN1CC(c2ccccc2)C(c2ccc(Cl)cc2)=N1 (centres undefined) ?
KCNK3 block: inactive; KCNQ1 act: inactive; Kir21 block: -1.5; KCNQ1 inh: inactive; hERG protect: -3; KCNK9 block: -7*

Results for C(=C\c1ccccc1)/CSc1nnc(-c2cnccn2)n1Cc1ccco1 ?
KCNK3 block: inactive; KCNQ1 act: inactive; Kir21 block: -5.3*; KCNQ1 inh: inactive; hERG protect: -11; KCNK9 block: inactive

Results for Cc1cccc(N2CCN(C(=O)CNC(=O)c3cccc([N+](=O)[O-])c3)CC2)c1C ?
KCNK3 block: inactive; KCNQ1 act: inactive; Kir21 block: 0.04; KCNQ1 inh: inactive; hERG protect: 12*; KCNK9 block: inactive

What do the screens show for `CC(NC(=S)NC(=O)c1cccs1)c1ccccc1` (centres undefined)?
KCNK3 block: inactive

What do the screens show for `Nc1nc(SCC(=O)C23CC4CC(CC(C4)C2)C3)n[nH]1`?
KCNK3 block: inactive; KCNQ1 act: inactive; Kir21 block: 1.4; KCNQ1 inh: inactive; hERG protect: -8; KCNK9 block: inactive

Results for O=C(O)c1ccccc1/C=N/NC(=S)NCc1ccccc1 ?
KCNK3 block: inactive; KCNQ1 act: inactive; Kir21 block: 1.2; KCNQ1 inh: inactive; hERG protect: -3; KCNK9 block: inactive

Results for CC(=O)c1cc2ccc(O)cc2oc1=O ?
KCNK3 block: inactive; KCNQ1 act: inactive; Kir21 block: -3.1; KCNQ1 inh: 7*; hERG protect: -19; KCNK9 block: inactive

How did CCC(=O)N1c2ccc(S(=O)(=O)N3CCN(c4ccccc4Cl)CC3)cc2CC1C (centres undefined) do in these assays?
KCNK3 block: inactive; KCNQ1 act: inactive; Kir21 block: 1.2; KCNQ1 inh: inactive; hERG protect: -11; KCNK9 block: inactive

Results for CC(C)(C)C1CCC(C(=O)OCC(=O)c2ccc[nH]2)CC1 (centres undefined) ?
KCNK3 block: inactive; KCNQ1 act: inactive; Kir21 block: -5.3*; KCNQ1 inh: inactive; hERG protect: -4; KCNK9 block: inactive
